Reference: ChEMBL document CHEMBL1127672, “Synthesis and biological evaluation of 2',3'-dideoxy-L-pyrimidine nucleosides as potential antiviral agents against human immunodeficiency virus (HIV) and hepatitis B virus (HBV)” (J Med Chem, 1994)

Assays:
Hepatoma cell line = assay: The compound was tested for antiviral activity against Hepatitis B virus in human hepatoma cells.; type: functional; settings: read-out: ED50 (the source's name)
In short: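 HBV-carrying human hepatoma 2.2.15 cells, six-day-old cultures in MEM with Earle's salts and 10% FBS, given varying drug concentrations for 3 days, medium renewed with same drug for a further 3 days; virions in harvested medium PEG-precipitated, viral DNA measured by Southern analysis against untreated controls; ED50 = 50% inhibition.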

CCRF-CEM [1] = assay: In vitro cytotoxicity against human CCRF-CEM T-lymphoblastic leukemia cells was determined; type: functional, cell-based
In short: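 CCRF-CEM suspension cultures in RPMI 1640 plus 10% horse serum, 37 °C, 5% CO2; exponential-phase cells at 2 × 10^4 cells/mL given various concentrations; cell numbers counted after 3 days versus drug-free control; 50% value read from plot of cell number against concentration.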

MT2 = assay: The compound was tested for antiviral activity against HIV-1 in MT-2 cells; type: functional, Homo sapiens; settings: read-out: ED50 (the source's name)
In short: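 MT-2 cells (1 × 10^4/well, triplicate) in RPMI 1640 with 10% dialysed FBS infected with HIV-1 HTLV-IIIB at 0.1 TCID50/cell (0.01 for one compound), immediately added to serial drug dilutions; after 5 days, MTT read at A595; % protection versus infected and uninfected no-drug controls; ED50 from log plots.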

CCRF-CEM [2] = assay: Concentration of compound required to inhibit the synthesis of mitochondrial DNA (mt DNA) in human CCRF-CEM T-lymphoblastic leukemia cells; type: functional, cell-based
In short: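 CEM cells exposed to varying drug concentrations, collected, washed in PBS, lysed in 10 mM Tris-HCl pH 7.0 by freeze-thaw; RNase A (10 μg/mL final) then proteinase K for 1 h; DNA blotted onto nylon after NaI addition and boiling 10 min. IC50 = concentration inhibiting mt DNA synthesis by 50%.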

[3] = Homo sapiens, Hepatoma cell line

Nc1nc(=O)n([C@H]2CC[C@H](CO)O2)cc1F
EC50 (Hepatoma cell line; [3]): 0.5 µM
IC50 (CCRF-CEM [1]; Homo sapiens, CCRF-CEM): > 100 µM
EC50 (MT2; Homo sapiens, MT2): 6 µM

Cc1cn([C@@H]2CC[C@H](CO)O2)c(=O)[nH]c1=O
EC50 (Hepatoma cell line; [3]): > 10 µM
EC50 (MT2; Homo sapiens, MT2): > 100 µM

O=c1ccn(C2CCC(CO)O2)c(=O)[nH]1 (stereo not drawn)
EC50 (Hepatoma cell line; [3]): > 100 µM
IC50 (CCRF-CEM [1]; Homo sapiens, CCRF-CEM): > 100 µM
EC50 (MT2; Homo sapiens, MT2): > 100 µM

Nc1ccn([C@H]2CC[C@@H](CO)O2)c(=O)n1 (stereo in doubt; form 1) [ZALCITABINE]
EC50 (Hepatoma cell line): 2.8 µM
IC50 (CCRF-CEM [1]; ccrf-cem): 28 µM
IC50 (CCRF-CEM [2]; ccrf-cem): 0.022 µM
EC50 (MT2): 1.5 µM

Nc1ccn([C@H]2CC[C@@H](CO)O2)c(=O)n1 (stereo in doubt; form 2) [ZALCITABINE]
EC50 (Hepatoma cell line): 5 µM
EC50 (MT2): > 100 µM

O=c1[nH]c(=O)n(C2CCC(CO)O2)cc1F (stereo not drawn)
EC50 (Hepatoma cell line; [3]): > 10 µM
IC50 (CCRF-CEM [1]; Homo sapiens, CCRF-CEM): > 100 µM
EC50 (MT2; Homo sapiens, MT2): > 100 µM

Nc1ccn([C@H]2CC[C@@H](CO)O2)c(=O)n1 (stereo in doubt; form 3) [ZALCITABINE]
EC50 (Hepatoma cell line): 0.01 µM
IC50 (CCRF-CEM [1]; ccrf-cem): 70 µM
IC50 (CCRF-CEM [2]; ccrf-cem): > 100 µM
EC50 (MT2): 5 µM

Nc1nc(=O)n([C@@H]2CC[C@H](CO)O2)cc1F (stereo in doubt; form 1)
EC50 (Hepatoma cell line): 10 µM
IC50 (CCRF-CEM [1]; ccrf-cem): 2 µM
EC50 (MT2): 2 µM

Nc1nc(=O)n([C@@H]2CC[C@H](CO)O2)cc1F (stereo in doubt; form 2)
EC50 (Hepatoma cell line): 0.01 µM
IC50 (CCRF-CEM [1]; ccrf-cem): 67 µM
IC50 (CCRF-CEM [2]; Homo sapiens, CCRF-CEM): > 100 µM
EC50 (MT2): 0.5 µM
